Assay outcomes (PubChem BioAssay)
LEDGF integ inh – blockers of LEDGF/p75-dependent integrase strand transfer – biochemical, TR-FRET, high throughput, primary screen; AID 743269, 2014; HIV-1 integrase (with human LEDGF/p75); actives 0.64% (n = 370,000); inhibition, % at 3.7 µM; TR-FRET IN-LEDGF/p75 DNA integration, Eu/Cy5;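 active = inhibition above the screen-wide mean plus 3 SD, cut at about 13% in these data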;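 note: signal is the Cy5 over europium emission ratio at 671 and 618 nm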
mABHD4 FP – ABHD4 inhibitors, primary screen, biochemical, fluorescence polarization, mouse. (Lyso)-N-acylphosphatidylethanolamine lipase (Mus musculus), Q8VD66. purified mABHD4, FP-Rh probe fluorescence polarization. inhibition, % at 8.92 µM. actives 0.54% (n = 370,000). AID 720543, 2013;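 active = inhibition exceeding the mean over every tested compound plus 3 SD, cut at about 30% in these data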
Target sequence (Q8VD66 whole entry, looked up): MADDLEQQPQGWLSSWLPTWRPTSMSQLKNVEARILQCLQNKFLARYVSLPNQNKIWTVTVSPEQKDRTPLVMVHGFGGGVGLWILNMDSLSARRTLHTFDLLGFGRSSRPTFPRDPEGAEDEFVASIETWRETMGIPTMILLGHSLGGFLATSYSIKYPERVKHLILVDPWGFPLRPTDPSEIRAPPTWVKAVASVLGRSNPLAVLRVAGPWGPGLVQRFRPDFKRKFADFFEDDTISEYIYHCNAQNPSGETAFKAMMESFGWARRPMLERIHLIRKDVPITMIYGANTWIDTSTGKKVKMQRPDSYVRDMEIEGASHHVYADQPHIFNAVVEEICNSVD
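assay system = mABHD4 protein | compound dosing = single nominal dose of 8.92 µM, 0.89% DMSO final | read-out basis = percent inhibition of probe binding, normalized to plate controls | schedule = Enzyme–compound pre-incubation 45 min, then probe 60 min, both 25 °C | detection = fluorescence polarization, excitation 525 nm, emission 598 nm, BODIPY TMR filters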
rCAG binder – binders of r(CAG) RNA repeats, primary screen, biochemical, fluorescence; r(CAG) RNA repeat, TO-PRO-1 dye displacement fluorescence; inhibition, % at 3 µM; actives 1.3% (n = 370,000); AID 651821, 2012;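 active = inhibition above the plate cutoff, the mean of all test compounds on that plate plus 3 SD, cut at about 35% in these data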;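 note: higher means more dye released from RNA so lower well fluorescence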
DAGLB inh – DAGLB lipase inhibitors, primary screen, biochemical, fluorescence, HTS. AID 504411, 2011. Diacylglycerol lipase-beta (Homo sapiens), Q8NCG7. HEK293T DAGLB membrane lysate, EnzChek fluorogenic substrate. actives 0.059% (n = 340,000). inhibition, % at 5.17 µM; in the data active = inhibition above about 34%
PRMT1 FP inh – PRMT1 methyltransferase inhibitors, primary screen, biochemical, fluorescence polarization. Protein arginine N-methyltransferase 1 (Homo sapiens), Q99873. inhibition, % at 2.79 µM. actives 1.3% (n = 370,000). recombinant PRMT1, activity-based probe fluorescence polarization;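 active = inhibition above about 21% made by adding two undisclosed values, limit read from the data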
HTRA1 inhibitor – HTRA1 serine protease inhibitors, primary screen, biochemical, fluorescence polarization, HTS; recombinant HTRA1, FP-rhodamine activity-based probe; inhibition, % at 5.96 µM; actives 0.5% (n = 340,000); in the data active = inhibition above about 36%
ABHD4 confirm – ABHD4 inhibitors, retest, confirmation, biochemical, fluorescence polarization, mouse; actives 55% (n = 1,800); AID 720658, 2013; purified mABHD4, FP-Rh probe fluorescence polarization; inhibition, % at 8.92 µM; shares compounds with mABHD4 FP;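 active = mean inhibition across replicates above the hit cutoff set in the primary screen, cut at about 30% in these data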
Large screens that a line does not name were inactive (follow-up assays come after a bar, where shown). Rows were chosen to be rich in hits. Some 3.2% of all compounds tested hit in one or more screens of this group.

O=C(CSC1CC(=O)N(c2ccc(C(=O)O)cc2)C1=O)Nc1ccc2ccccc2c1 (configuration not stated)	none
COc1ccc(-c2nc(SC(CC(=O)NCc3ccccc3)c3ccc(OC)c(OC)c3)n[nH]2)cc1 (configuration not stated)	none
Nc1ccc2nc(-c3ccccc3)[nH]c2c1	mABHD4 FP 32 | ABHD4 confirm inactive
CCC(CC)c1nnc(NC(=O)CS(=O)(=O)c2ccccc2)s1	none
c1ccc(-c2sc3ccccc3c2-c2ccc(OCCN3CCCC3)cc2)cc1	mABHD4 FP 31 | ABHD4 confirm inactive
CCCCn1c(/C=C/c2ccco2)nc2ccccc21	none
CC(Nc1nc(Nc2ccc(F)cc2)nc(SCC(N)=O)n1)c1ccccc1 (configuration not stated)	none
CCOc1ccc(/C=C(/NC(=O)c2ccc(Cl)cc2)C(=O)O)cc1OCC	none
Cc1nn(Cc2noc(C(=O)NCC3CCCO3)n2)c(C)c1Br (configuration not stated)	none
F[B-](F)(F)COCc1ccccc1C#Cc1ccccc1	mABHD4 FP 77 (no result: DAGLB inh, HTRA1 inhibitor) | ABHD4 confirm 79
CCCS(=O)(=O)NC(=O)C1(C)CCCN(C(=O)c2sccc2C)C1 (configuration not stated)	none (no result: DAGLB inh, HTRA1 inhibitor)
Cc1ccc(-n2nc(C)c3c2OC(N)=C(C#N)C3c2ccc(F)cc2)cc1 (configuration not stated)	mABHD4 FP 37 | ABHD4 confirm inactive
CCOC(=O)c1c(C)[nH]c2cc(Br)c(O)cc12	mABHD4 FP 39 | ABHD4 confirm 60
CCOc1ccccc1NC1=CC(=O)CC(c2ccccc2)C1 (configuration not stated)	mABHD4 FP 37 | ABHD4 confirm inactive
c1ccc2c(-c3c[nH]c4ccccc34)c3ccccc3nc2c1	none
CCSC(=O)N=Nc1ccc(O)cc1	mABHD4 FP 33 | ABHD4 confirm inactive
CN(C)c1ccc(NC(=O)Nc2ccc3c(c2)c(=O)n(C)n3Cc2ccccc2)cc1	none (no result: DAGLB inh, HTRA1 inhibitor)
Cc1cccc2nc(-c3ccco3)c(Nc3ccccc3)n12	none
CC(=O)/C(N=Nc1ccc(SC(F)F)cc1)=C(\C)O	none
CCN(CC)C(=O)c1sc2nc(Cc3ccccc3)[nH]c(=O)c2c1C	mABHD4 FP 37 | ABHD4 confirm 40
O=C(CC1C(=O)NCCN1Cc1cccc(C(F)(F)F)c1)NC1CCOCC1 (configuration not stated)	none
CN(C)c1ccc(NC(=O)Nc2ccc3c(c2)c(=O)n(C)n3Cc2ccc(Cl)cc2)cc1	mABHD4 FP 43 (no result: DAGLB inh, HTRA1 inhibitor) | ABHD4 confirm inactive
O=C(CCl)N1CCN(S(=O)(=O)c2ccc3c(c2)OCCCO3)CC1	none
O=C(O)CCCCCNC(=O)c1ccc(C(=O)NCCCCCC(=O)O)cc1	mABHD4 FP 63 | ABHD4 confirm inactive
S=C(NC1CCCCC1)N(CCc1nc2ccccc2[nH]1)C1CCCC1	mABHD4 FP 51 | ABHD4 confirm 53
Nc1cc(-c2ccc(OC(F)(F)F)cc2)nn1-c1ccc(Cl)c(Cl)c1	none (no result: DAGLB inh, HTRA1 inhibitor)
CCOC(=O)c1cc(OC(=O)c2ccccc2)n(-c2ccccc2)n1	none
Cc1cc2nc3c(=O)n(CCc4ccccc4)c(=O)[nH]c3nc2cc1N	mABHD4 FP 55, PRMT1 FP inh 109 | ABHD4 confirm inactive
COC(=O)C(=O)C1CCc2c(Cl)cc(OC)c(OC)c2C1=O (configuration not stated)	mABHD4 FP 52 | ABHD4 confirm inactive
c1ccc(Cn2c(Nn3cnnc3)nc3ccccc32)cc1	none
Cc1ccc(C(=O)OCC(=O)NCCNC(=O)COC(=O)c2ccc(C)o2)o1	none
COc1ccc(C(=O)Nc2ccccc2C(=O)NCCN2CCOCC2)cc1	none
CCOC(=O)c1ccc(NC2=CC(=O)C(=O)c3ccccc32)cc1	mABHD4 FP 30 | ABHD4 confirm 44
